# Source: PubChem BioAssay (Johns Hopkins Ion Channel Center)
# In the library only some 3.5% were active in any assay of this set; here they are far more common.
# RGS4 act – RGS4 potentiation or activation. hit rate 0.92% among 310,000. AID 463111. B-score at 10 µM. HEK293 M3R/inducible RGS4, carbachol calcium flux Fluo4; stronger effect = lower value;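 active = B-score of the integrated calcium signal more than 4 SD below the library mean, with starting fluorescence not abnormally high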;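 note: negative B-score means reduced calcium response which marks RGS4 activation or potentiation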
#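 test system = M3R-expressing HEK293 line, RGS4 induced by doxycycline | probe or stimulus = carbachol at ECmax as muscarinic agonist stimulus | timing = dye loading 30 min 37 °C, buffer rest 30 min RT | signal = calcium dye Fluo4 fluorescence | evaluation = B score from integrated fluorescence ratio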
# MrgX1 allo act – human MrgX1 positive allosteric modulation, primary screen | Q96LB2 | B-score at 10 µM | MrgX1-HEK293, Fluo-4 calcium flux, FDSS; stronger effect = higher value | AID 588675 | hit rate 0.63% among 310,000;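 active = plate-corrected calcium response at least 3 library SD above typical, normal starting fluorescence, not activating the receptor alone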;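 note: compound read alongside a low EC10 to EC30 dose of BAM8-22 agonist; peak minus trough fluorescence over baseline measured at the second addition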
# Target sequence (Q96LB2 whole entry, looked up): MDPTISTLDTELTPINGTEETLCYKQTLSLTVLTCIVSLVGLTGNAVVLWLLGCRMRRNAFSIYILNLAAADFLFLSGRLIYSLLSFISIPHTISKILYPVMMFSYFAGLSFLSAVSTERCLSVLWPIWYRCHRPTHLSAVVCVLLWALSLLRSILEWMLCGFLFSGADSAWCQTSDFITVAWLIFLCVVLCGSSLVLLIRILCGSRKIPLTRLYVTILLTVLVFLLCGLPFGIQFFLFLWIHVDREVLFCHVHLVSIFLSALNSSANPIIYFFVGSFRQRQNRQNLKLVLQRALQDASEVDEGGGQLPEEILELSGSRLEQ
# MrgX1 antagonist – antagonists of human MrgX1 receptor | hit rate 1.3% among 310,000 | MRGX1-HEK293 calcium flux, Fluo-4, BAM8-22 antagonism; stronger effect = lower value | AID 588676 | Q96LB2 | B-score at 10 µM;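 active = calcium-response B-score plate-corrected more than 3 library SD below zero, starting fluorescence within 5 deviations, no agonist response on first addition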;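 note: peak minus trough fluorescence over baseline after final BAM8-22 challenge near maximal dose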
# RGS4 block – inhibitors of human RGS4; P49798; HEK293 M3R/RGS4 inducible, Fluo-4 calcium flux; stronger effect = higher value; triggered by carbachol at its EC20; B-score at 10 µM; hit rate 0.45% among 310,000;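 active = B-score, a plate-corrected calcium signal, over three deviations above library mean, with baseline fluorescence within five deviations of library mean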;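 note: RGS4 expression induced by doxycycline in cells with stable M3 receptor; B-score is computed from the integrated fluorescence ratio over baseline after carbachol; higher B-score means a larger calcium signal and so more RGS4 inhibition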
# Target sequence (P49798 whole entry, looked up): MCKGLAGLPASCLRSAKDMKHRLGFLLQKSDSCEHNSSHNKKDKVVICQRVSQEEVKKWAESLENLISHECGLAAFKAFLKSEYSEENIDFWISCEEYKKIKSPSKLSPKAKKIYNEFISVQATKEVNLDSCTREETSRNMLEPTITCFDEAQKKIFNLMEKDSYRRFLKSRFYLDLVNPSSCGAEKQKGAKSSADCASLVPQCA
# MrgX1 ag – human MrgX1 receptor agonism, primary screen | B-score at 10 µM | MrgX1-HEK293 cells, Fluo-4 calcium fluorescence, agonist mode; stronger effect = higher value | hit rate 0.44% among 310,000 | AID 588627 | Q96LB2;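 active = calcium response B-score plate-corrected fluorescence ratio at least 3 library SD, with starting fluorescence B-score inside 5 SD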
#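 times = overnight plating, then 30 min 37 °C plus 30 min room-temperature dye loading | assay system = stable human MrgX1 HEK293 cell line | input = fifteen thousand cells per well | signal = kinetic calcium dye fluorescence, Fluo-4 NW | dosing = compound delivered in addition one of three | read-out = B-scored fluorescence response ratio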
# RGS4 inh valid – validation of RGS4 inhibitors. HEK293 M3R/RGS4, carbachol calcium Fluo-4 fluorescence; carbachol added at its EC20; 0 = buffer wells, 100 = carbachol control. AID 492999. hit rate 65% among 1,700. shares compounds with RGS4 block. calcium response, % at 10 µM;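 active = duplicate-averaged calcium response above the buffer-only control mean plus 5 SD of those controls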;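 note: integrated fluorescence ratio F max minus min over baseline F0; higher response in RGS4-induced cells means RGS4 inhibition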
# M3R Ca ctr – non-induced cell nonspecific activity of RGS4 inhibitors. shares compounds with RGS4 block. HEK293 M3R non-induced, carbachol calcium Fluo-4; submaximal (EC20) carbachol stimulus; buffer wells 0%, carbachol control wells 100%. activity (percent), % at 10 µM. hit rate 20% among 1,900; call rule not given here;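 note: RGS4 induction absent so cells express M3R without RGS4; higher means more calcium signal and flags a non-specific hit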
# M3R basal Ca ctr – second counter-screen for RGS4 inhibitors: non-induced cells without carbachol. hit rate 22% among 1,900. shares compounds with RGS4 block. AID 493001. calcium response (agonist-mode artifact), % at 10 µM. HEK293 M3R/RGS4 non-induced, Fluo-4 calcium, no carbachol; normalised: buffer wells 0%, carbachol wells 100%;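 active = duplicate-averaged calcium rise in uninduced cells above buffer wells' mean plus 5 SD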
# MrgX1 ag reconf – reconfirmed activator of human MrgX1 receptor signaling; MrgX1-HEK293, Fluo-4 calcium fluorescence, FDSS; activation, % at 10 µM; shares compounds with MrgX1 ag; AID 602412; hit rate 78% among 600;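 active = calcium signal rise, corrected for plate position, at least 3 library SD high, with starting brightness within 5 such deviations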; note: reference of the scale not given here
# MrgX1 allo conf – reconfirmed allosteric activator of human MrgX1 receptor; shares compounds with MrgX1 allo act; MrgX1-HEK293, Fluo-4 calcium fluorescence, FDSS; activation (ratio percentage), % at 10 µM; hit rate 13% among 1,200;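 active = ratio at least 3 SD above the weak peptide control, stable starting fluorescence, no direct agonism earlier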;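 note: compound followed by low BAM8-22 agonist challenge near EC20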
# MrgX1 ant reconf – human MrgX1 receptor antagonism, re-confirmation screen | shares compounds with MrgX1 antagonist | MrgX1-HEK293, BAM8-22 calcium flux, Fluo-4; stronger effect = lower value | remaining BAM8-22 calcium response % of control (stronger effect = lower value), % at 10 µM | hit rate 19% among 2,300;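 active = remaining agonist calcium response no higher than 100% minus 3 SD of agonist-only control wells, with starting fluorescence near control levels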;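 note: agonist BAM8-22 given at a near maximal EC90 to ECmax level; peak minus minimum fluorescence divided by baseline after agonist addition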
# HEK293 Ca flux – activity in parental HEK293 cells lacking MrgX1 | shares compounds with MrgX1 antagonist | Fluo-4 calcium fluorescence, FDSS | fluorescence ratio F(max-min)/F0 at 10 µM | hit rate 2% among 4,000 | AID 624111;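 active = duplicate-averaged calcium fluorescence ratio at least three times the standard deviation of buffer wells, a nonspecific response in parental cells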
# HEK293 Ca counter – counter-screen for MrgX1 allosteric activators: effect in parental HEK293 cells. shares compounds with MrgX1 antagonist. parental HEK293 calcium flux, Fluo-4 fluorescence ratio; stronger effect = higher value. fluorescence ratio F(max-min)/F0 at 10 µM. hit rate 0.4% among 4,000. AID 624114;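 active = calcium fluorescence ratio, averaged over duplicates, at least 3 SD of the buffer-well ratio, meaning a nonspecific response in receptor-free cells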;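 note: untransfected parental HEK293 lacking MrgX1 used as counterscreen for MrgX1 allosteric activators; fluorescence change taken during the second addition on a kinetic imager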
# HEK293 Ca cntr2 – counter-screen for MrgX1 activators: effect in parental HEK293 cells | fluorescence ratio F(max-min)/F0 at 10 µM | AID 624115 | hit rate 8.7% among 4,000 | Fluo-4 calcium fluorescence (FDSS); stronger effect = higher value | shares compounds with MrgX1 antagonist;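 active = calcium fluorescence ratio at least three times the spread of buffer wells, meaning a non-specific response in parental cells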
# Numbers without * were called inactive; i = inactive; / = no result given.
SMILES,RGS4 act,MrgX1 allo act,MrgX1 antagonist,RGS4 block,MrgX1 ag,RGS4 inh valid,M3R Ca ctr,M3R basal Ca ctr,MrgX1 ag reconf,MrgX1 ant reconf,HEK293 Ca flux,HEK293 Ca counter,HEK293 Ca cntr2,others
CCOC(=O)N1CCN(c2nc(-c3ccc(OC)cc3)no2)CC1,i,i,i,i,74*,/,/,/,i,/,i,i,i,
Cc1cc2oc(=O)cc(CN3CCOCC3)c2cc1C(C)C,i,i,i,i,i,/,/,/,/,/,/,/,/,
Nc1nc(Nc2ccccc2)nc(NCc2ccco2)c1[N+](=O)[O-],i,i,i,i,i,i,i,i,/,/,/,/,/,
COc1ccc(-c2csc3ncnc(N4CCN(c5ccc(OC)cc5)CC4)c23)cc1,i,i,i,i,i,/,/,/,/,/,/,/,/,
Cc1cc2cc(C)c(NCCNC(=O)c3ccccc3F)nc2cc1C,i,i,i,i,i,i,i,i,/,/,/,/,/,
COc1ccc(C2=Nn3c(nnc3-c3ccncc3)SC2)cc1OC,i,8.2*,i,5.2*,i,9.0%*,i,i,/,/,i,i,i,MrgX1 allo conf=i
COc1ccc(C2C(C#N)=C(N)Oc3cc(O)ccc32)cc1Cl (centres undefined),i,i,i,6.8*,49*,20%*,43%*,40%*,i,/,i,i,i,
O=C1/C(=C\c2ccc(O)c(O)c2)SC(=S)N1Cc1ccccc1,i,i,-12*,14*,i,16%*,36%*,42%*,/,i,0.31*,i,i,
Cc1ccc(-c2nn(-c3ccccc3)cc2CSC(=N)N)cc1,i,i,i,i,43*,/,/,/,182%*,/,i,i,i,
CC(=O)NCc1ccc(C(=O)CCl)cc1,i,i,i,6.7*,35*,40%*,i,9.5%*,197%*,/,i,i,i,
COc1ccc(CS(=O)(=O)/C(Cl)=C(/Cl)C(=O)Nc2ccc(OC)nc2)cc1,i,i,i,13*,47*,57%*,32%*,12%*,191%*,/,i,i,i,
Cc1c(-c2nc(N)nc(Nc3ccccc3F)n2)oc2ccccc12,i,16*,i,i,i,/,i,i,/,/,i,i,i,MrgX1 allo conf=59%*
